Key:
[1] = biological target: Tyrosine-protein kinase Lck (Homo sapiens) (UniProt P06239); assay: Equilibrium constant for competitive binding to p56 lck SH2 domain by SPR after 4th run
Outline: (§1)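 Injected at 5 μL/min over streptavidin chip bearing biotinylated EPQpYEEIPIA (500 nM loading); 10 mM HCl regeneration. Plateau RU vs peptide fitted by nonlinear regression (eq 15) for KS, KC fixed from direct binding.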

[2] = biological target: Tyrosine-protein kinase Lck (Homo sapiens) (UniProt P06239); assay: Equilibrium constant for competitive binding to p56 lck SH2 domain by SPR after 1st run; outline: as §1
[3] = biological target: Tyrosine-protein kinase Lck (Homo sapiens) (UniProt P06239); assay: Equilibrium constant for competitive binding to p56 lck SH2 domain by SPR after 3rd run; outline: as §1
[4] = biological target: Tyrosine-protein kinase Lck (Homo sapiens) (UniProt P06239); assay: Equilibrium constant for competitive binding to p56 lck SH2 domain by SPR after 2nd run; outline: as §1
[5] = biological target: Tyrosine-protein kinase Lck (Homo sapiens) (UniProt P06239); assay: Equilibrium constant for competitive binding to p56 lck SH2 domain by SPR after 5th run; outline: as §1

Chain of Tyrosine-protein kinase Lck (Homo sapiens) (P06239 2-509 limits assumed): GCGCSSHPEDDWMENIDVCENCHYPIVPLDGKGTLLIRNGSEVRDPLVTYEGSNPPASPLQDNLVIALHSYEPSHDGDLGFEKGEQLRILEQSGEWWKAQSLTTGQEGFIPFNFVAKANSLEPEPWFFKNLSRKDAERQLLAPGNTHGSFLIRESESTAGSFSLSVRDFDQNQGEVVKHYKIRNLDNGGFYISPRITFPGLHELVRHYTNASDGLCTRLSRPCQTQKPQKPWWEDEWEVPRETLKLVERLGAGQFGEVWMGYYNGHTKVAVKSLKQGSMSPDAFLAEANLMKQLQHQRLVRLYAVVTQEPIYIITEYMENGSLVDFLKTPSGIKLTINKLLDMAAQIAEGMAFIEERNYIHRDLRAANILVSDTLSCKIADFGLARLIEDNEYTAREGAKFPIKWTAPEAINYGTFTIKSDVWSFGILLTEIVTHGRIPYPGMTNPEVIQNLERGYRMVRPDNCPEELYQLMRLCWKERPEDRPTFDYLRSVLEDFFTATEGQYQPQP

`NC(=O)CC[C@H](NC(=O)CNC(=O)[C@@H](N)CCC(=O)O)C(=O)N[C@@H](Cc1ccc(OP(=O)(O)O)cc1)C(=O)N[C@@H](CCC(=O)O)C(=O)N[C@@H](CCC(=O)O)C(=O)NCC(=O)N1CCC[C@@H]1C(=O)O` gave a Ks [1] of 938 nM, a Ks [2] of 833 nM and a Ks [3] of 908 nM. It also gave a Ks [4] of 916 nM and a Ks [5] of 2.16 µM.
`CC[C@H](C)[C@H](NC(=O)[C@H](CCC(=O)O)NC(=O)[C@H](CCC(=O)O)NC(=O)[C@H](Cc1ccc(OP(=O)(O)O)cc1)NC(=O)[C@H](CCC(N)=O)NC(=O)CNC(=O)[C@@H](N)CCC(=O)O)C(=O)N1CCC[C@@H]1C(=O)O` gave a Ks [1] of 27.8 nM, a Ks [2] of 14.4 nM and a Ks [3] of 26.9 nM. The Ks [4] was 22.8 nM.
Molecule `CC[C@H](C)[C@H](NC(=O)CNC(=O)[C@H](CCC(=O)O)NC(=O)[C@H](Cc1ccc(OP(=O)(O)O)cc1)NC(=O)[C@H](CCC(N)=O)NC(=O)CNC(=O)[C@@H](N)CCC(=O)O)C(=O)N1CCC[C@@H]1C(=O)O` has a Ks [1] of 261 nM, a Ks [2] of 171 nM and a Ks [3] of 242 nM. The Ks [4] was 167 nM and the Ks [5] was 0.536 µM.
Molecule `CC[C@H](C)[C@H](NC(=O)[C@H](CCC(=O)O)NC(=O)CNC(=O)[C@H](Cc1ccc(OP(=O)(O)O)cc1)NC(=O)CNC(=O)[C@H](CCC(N)=O)NC(=O)[C@@H](N)CCC(=O)O)C(=O)N1CCC[C@@H]1C(=O)O` has a Ks [1] of 1250 nM, a Ks [2] of 1320 nM and a Ks [3] of 1220 nM. It also gave a Ks [4] of 982 nM and a Ks [5] of 2.85 µM.

Source: ChEMBL document CHEMBL1128297, “Determination of receptor-ligand kinetic and equilibrium binding constants using surface plasmon resonance: application to the lck SH2 domain and phosphotyrosyl peptides” (J Med Chem, 1995)
